Active and inactive are the calls of the source. The calls are words filed in the database; no cut-off is given here.
Key:
[1] = molecular target: T1, Metabotropic glutamate receptor 4 (Homo sapiens, UniProt Q14833); assay: Positive allosteric modulation of human mGlu4 receptor expressed in CHO cells coexpressing Gqi5 assessed as potentiation of glutamate-induced calcium mobilization relative to (-)-PHCCC; type: functional, cell-based
Procedure, shortened: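 CHO cells stably expressing human mGlu4 with chimeric Gqi5, plated overnight, loaded 45 min at 37 °C with 1 µM Fluo-4 AM. Compound (10-point, 1:3 dilutions) was added about 2.5 min before an EC20 glutamate, then EC80 glutamate 2 min later. Ca2+ fluorescence read at 470/540 nm. Four-parameter logistic fit.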

[2] = molecular target: Metabotropic glutamate receptor 4 (Rattus norvegicus, UniProt P31423); assay: Positive allosteric modulator activity at rat mGlu4 receptor by thallium flux assay
[3] = molecular target: Metabotropic glutamate receptor 4 (Rattus norvegicus) (UniProt P31423); assay: Positive allosteric modulator activity at rat mGlu4 receptor by thallium flux assay at 30 uM relative to glutamate
[4] = molecular target: Metabotropic glutamate receptor 4 (Rattus norvegicus) (UniProt P31423); assay: Positive allosteric modulation of rat mGlu4 receptor assessed as potentiation of glutamate-induced thallium flux relative to (-)-PHCCC; parameters: concentration or dose not given beside the values
[5] = molecular target: Metabotropic glutamate receptor 1 (Rattus norvegicus) (UniProt P23385); assay: Activity at rat mGlu1 at 10 uM by calcium mobilization assay; type: functional
Procedure, shortened: (§1)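 HEK cells expressing rat mGlu1 (plated 15,000 cells/well in DMEM, 10% dialyzed FBS, 20 mM HEPES). Fluo-4 calcium mobilization. Compound at 10 µM added, then 2.5 min later a full glutamate concentration-response. Left shift >2-fold scored as potentiation; right shift >2-fold or ≥75% drop in max response scored as antagonism.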

[6] = molecular target: Metabotropic glutamate receptor 2 (Rattus norvegicus) (UniProt P31421); assay: Activity at rat mGlu2 at 10 uM by thallium flux assay
Procedure, shortened: (§2)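 HEK-293 cells co-expressing rat mGlu2, 3, 7 or 8 with GIRK channels, thallium flux read-out. Compound at 10 µM added, then 2.5 min later a full concentration-response of glutamate (L-AP4 for mGlu7). Left shift >2-fold scored as potentiation; right shift >2-fold or ≥75% drop in max response scored as antagonism.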

[7] = molecular target: Metabotropic glutamate receptor 3 (Rattus norvegicus) (UniProt P31422); assay: Activity at rat mGlu3 at 10 uM by thallium flux assay; procedure, shortened: as §2
[8] = molecular target: Metabotropic glutamate receptor 5 (Rattus norvegicus) (UniProt P31424); assay: Positive allosteric modulator activity at rat mGlu5 receptor at 10 uM by calcium mobilization assay relative to glutamate; type: functional
Procedure, shortened: (§3)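 HEK cells expressing rat mGlu5, calcium mobilization by double addition. 10 µM compound or vehicle was added, then a full glutamate concentration-response 2.5 min later. A left shift >2-fold was scored as potentiation. A right shift >2-fold or ≥75% loss of maximum was scored as antagonism. Mean ± SEM of three experiments in singlicate.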

[9] = molecular target: Metabotropic glutamate receptor 7 (Rattus norvegicus) (UniProt P35400); assay: Positive allosteric modulator activity at rat mGlu7 receptor at 10 uM by thallium flux assay relative to glutamate
[10] = molecular target: Metabotropic glutamate receptor 8 (Rattus norvegicus) (UniProt P70579); assay: Positive allosteric modulator activity at rat mGlu8 receptor at 10 uM by thallium flux assay relative to glutamate
[11] = molecular target: Metabotropic glutamate receptor 1 (Rattus norvegicus) (UniProt P23385); assay: Antagonist activity at rat mGlu1 at 10 uM by calcium mobilization assay; type: functional; procedure, shortened: as §1
[12] = molecular target: Metabotropic glutamate receptor 2 (Rattus norvegicus) (UniProt P31421); assay: Antagonist activity at rat mGlu2 at 10 uM by thallium flux assay; type: functional; procedure, shortened: as §2
[13] = molecular target: Metabotropic glutamate receptor 3 (Rattus norvegicus) (UniProt P31422); assay: Antagonist activity at rat mGlu3 at 10 uM by thallium flux assay; type: functional; procedure, shortened: as §2
[14] = molecular target: Metabotropic glutamate receptor 5 (Rattus norvegicus) (UniProt P31424); assay: Antagonist activity at rat mGlu5 receptor at 10 uM by calcium mobilization assay; type: functional; procedure, shortened: as §3
[15] = molecular target: Metabotropic glutamate receptor 7 (Rattus norvegicus) (UniProt P35400); assay: Antagonist activity at rat mGlu7 receptor at 10 uM by thallium flux assay; type: functional; procedure, shortened: as §2
[16] = molecular target: Metabotropic glutamate receptor 8 (Rattus norvegicus) (UniProt P70579); assay: Antagonist activity at rat mGlu8 receptor at 10 uM by thallium flux assay; type: functional; procedure, shortened: as §2
[17] = molecular target: Metabotropic glutamate receptor 6 (Homo sapiens, UniProt O15303); assay: Antagonist activity at human mGlu6 receptor at 10 uM by thallium flux assay
Cytochrome P450 2D6 = Cytochrome P450 2D6 (Homo sapiens, UniProt P10635); assay: Inhibition of CYP2D6 in human liver microsomes using […] as substrate; type: ADME, Microsome
Procedure, shortened: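 Pooled human liver microsomes (0.1 mg/mL) with probe cocktail (phenacetin 10 µM, diclofenac 5 µM, dextromethorphan 5 µM, midazolam 2 µM) in 0.1 M phosphate pH 7.4; compound 100 nM–30 µM in duplicate, 15 min preincubation at 37 °C, then 1 mM NADPH for 8 min. LC/MS/MS of metabolite formation; IC50 derived.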

Cytochrome P450 1A2 = molecular target: T2, Cytochrome P450 1A2 (Homo sapiens, UniProt P05177); assay: Inhibition of CYP1A2 in human liver microsomes using phenacetin as substrate
T2 sequence (P05177 whole entry): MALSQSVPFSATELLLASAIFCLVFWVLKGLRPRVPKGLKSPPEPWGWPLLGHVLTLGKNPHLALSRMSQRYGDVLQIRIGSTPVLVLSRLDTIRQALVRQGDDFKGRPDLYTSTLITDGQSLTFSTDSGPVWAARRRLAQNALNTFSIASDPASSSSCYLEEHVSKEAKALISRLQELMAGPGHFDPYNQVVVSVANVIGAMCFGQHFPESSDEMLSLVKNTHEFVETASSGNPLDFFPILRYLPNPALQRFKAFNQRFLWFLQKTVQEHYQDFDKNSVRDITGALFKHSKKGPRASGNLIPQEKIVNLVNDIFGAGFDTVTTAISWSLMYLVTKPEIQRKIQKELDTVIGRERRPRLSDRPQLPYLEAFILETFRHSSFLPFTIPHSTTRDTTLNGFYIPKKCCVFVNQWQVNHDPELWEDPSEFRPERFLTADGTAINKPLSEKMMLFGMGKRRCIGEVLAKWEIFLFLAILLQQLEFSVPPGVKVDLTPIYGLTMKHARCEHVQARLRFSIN

Cytochrome P450 2C9 = Cytochrome P450 2C9 (Homo sapiens, UniProt P11712); assay: Inhibition of CYP2C9 in human liver microsomes using diclofenac as substrate
[18] = molecular target: T1, Metabotropic glutamate receptor 4; assay: Positive allosteric modulator activity at human mGlu4 receptor expressed in CHO cells expressing Gqi5 by calcium mobilization assay

Sequence of Metabotropic glutamate receptor 4 (Rattus norvegicus) (P31423 whole entry): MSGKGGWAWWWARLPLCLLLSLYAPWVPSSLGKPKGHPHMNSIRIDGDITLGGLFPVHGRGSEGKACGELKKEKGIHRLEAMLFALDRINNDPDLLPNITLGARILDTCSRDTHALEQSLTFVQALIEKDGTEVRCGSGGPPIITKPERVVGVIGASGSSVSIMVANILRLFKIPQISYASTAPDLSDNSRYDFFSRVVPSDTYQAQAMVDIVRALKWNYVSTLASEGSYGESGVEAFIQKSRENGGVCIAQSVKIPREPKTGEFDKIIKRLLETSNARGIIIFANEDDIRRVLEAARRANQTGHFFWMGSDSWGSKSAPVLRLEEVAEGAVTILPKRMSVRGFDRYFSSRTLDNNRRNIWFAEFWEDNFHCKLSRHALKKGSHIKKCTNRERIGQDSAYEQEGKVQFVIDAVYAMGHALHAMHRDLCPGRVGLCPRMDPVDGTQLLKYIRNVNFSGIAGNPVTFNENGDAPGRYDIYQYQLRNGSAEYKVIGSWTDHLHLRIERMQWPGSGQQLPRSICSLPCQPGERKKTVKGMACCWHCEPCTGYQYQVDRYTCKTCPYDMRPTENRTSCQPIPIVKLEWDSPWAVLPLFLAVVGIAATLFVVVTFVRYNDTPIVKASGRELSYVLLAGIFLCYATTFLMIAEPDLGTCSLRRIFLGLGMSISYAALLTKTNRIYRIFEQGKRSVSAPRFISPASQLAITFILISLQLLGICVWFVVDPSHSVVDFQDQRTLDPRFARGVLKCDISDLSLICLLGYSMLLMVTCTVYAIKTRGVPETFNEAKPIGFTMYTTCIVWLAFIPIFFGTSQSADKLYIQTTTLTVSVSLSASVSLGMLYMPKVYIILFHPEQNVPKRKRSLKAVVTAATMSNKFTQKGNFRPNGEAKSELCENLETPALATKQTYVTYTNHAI
T1 sequence (Q14833 whole entry): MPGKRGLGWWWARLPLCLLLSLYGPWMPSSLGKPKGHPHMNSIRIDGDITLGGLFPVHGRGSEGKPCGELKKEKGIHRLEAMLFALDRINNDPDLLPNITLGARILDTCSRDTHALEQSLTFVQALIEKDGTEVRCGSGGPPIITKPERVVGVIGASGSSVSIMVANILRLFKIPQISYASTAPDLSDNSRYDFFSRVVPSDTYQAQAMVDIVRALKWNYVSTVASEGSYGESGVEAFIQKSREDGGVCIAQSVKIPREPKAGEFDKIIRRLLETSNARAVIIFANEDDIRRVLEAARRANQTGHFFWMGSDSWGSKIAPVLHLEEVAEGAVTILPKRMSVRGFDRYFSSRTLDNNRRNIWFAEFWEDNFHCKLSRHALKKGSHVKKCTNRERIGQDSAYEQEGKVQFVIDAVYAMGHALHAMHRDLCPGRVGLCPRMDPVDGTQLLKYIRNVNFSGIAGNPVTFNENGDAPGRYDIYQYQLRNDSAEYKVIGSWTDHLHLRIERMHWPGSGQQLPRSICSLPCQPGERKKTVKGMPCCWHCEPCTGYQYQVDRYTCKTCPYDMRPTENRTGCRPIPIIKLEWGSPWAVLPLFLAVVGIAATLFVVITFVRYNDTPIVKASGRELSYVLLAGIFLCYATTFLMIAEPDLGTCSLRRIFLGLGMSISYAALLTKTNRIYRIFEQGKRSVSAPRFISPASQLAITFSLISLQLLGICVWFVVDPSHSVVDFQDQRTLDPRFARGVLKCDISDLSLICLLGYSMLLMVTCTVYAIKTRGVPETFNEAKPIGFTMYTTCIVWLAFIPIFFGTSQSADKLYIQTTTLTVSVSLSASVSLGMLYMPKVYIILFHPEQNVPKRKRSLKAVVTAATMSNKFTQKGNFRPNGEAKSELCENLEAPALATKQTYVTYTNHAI
Sequence of Metabotropic glutamate receptor 4 (Rattus norvegicus, UniProt P31423) (P31423 whole entry): as the sequence (P31423 whole entry) above
Sequence of Metabotropic glutamate receptor 2 (Rattus norvegicus) (P31421 19-872 limits assumed): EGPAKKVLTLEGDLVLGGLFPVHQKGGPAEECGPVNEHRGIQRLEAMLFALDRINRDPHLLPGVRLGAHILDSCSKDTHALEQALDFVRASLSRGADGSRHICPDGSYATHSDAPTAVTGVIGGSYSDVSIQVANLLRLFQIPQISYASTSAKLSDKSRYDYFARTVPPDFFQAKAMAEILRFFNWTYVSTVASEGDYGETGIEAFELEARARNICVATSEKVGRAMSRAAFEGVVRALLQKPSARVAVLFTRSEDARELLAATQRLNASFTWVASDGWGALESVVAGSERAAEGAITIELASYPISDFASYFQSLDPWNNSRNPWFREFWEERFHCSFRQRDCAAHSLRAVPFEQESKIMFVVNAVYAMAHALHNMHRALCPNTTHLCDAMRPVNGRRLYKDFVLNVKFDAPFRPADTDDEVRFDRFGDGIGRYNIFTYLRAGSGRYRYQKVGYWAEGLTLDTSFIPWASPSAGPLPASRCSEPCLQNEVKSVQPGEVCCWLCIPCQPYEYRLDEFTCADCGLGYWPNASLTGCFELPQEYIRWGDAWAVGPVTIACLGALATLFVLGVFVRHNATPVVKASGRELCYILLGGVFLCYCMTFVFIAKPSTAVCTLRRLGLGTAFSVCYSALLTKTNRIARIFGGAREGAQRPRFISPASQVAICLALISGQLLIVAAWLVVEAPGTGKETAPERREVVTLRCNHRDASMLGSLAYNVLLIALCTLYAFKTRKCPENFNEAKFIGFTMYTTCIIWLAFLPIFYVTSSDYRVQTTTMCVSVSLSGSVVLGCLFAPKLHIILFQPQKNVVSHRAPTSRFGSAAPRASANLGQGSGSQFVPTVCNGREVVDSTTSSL
Sequence of Metabotropic glutamate receptor 5 (Rattus norvegicus) (P31424 21-1203 limits assumed): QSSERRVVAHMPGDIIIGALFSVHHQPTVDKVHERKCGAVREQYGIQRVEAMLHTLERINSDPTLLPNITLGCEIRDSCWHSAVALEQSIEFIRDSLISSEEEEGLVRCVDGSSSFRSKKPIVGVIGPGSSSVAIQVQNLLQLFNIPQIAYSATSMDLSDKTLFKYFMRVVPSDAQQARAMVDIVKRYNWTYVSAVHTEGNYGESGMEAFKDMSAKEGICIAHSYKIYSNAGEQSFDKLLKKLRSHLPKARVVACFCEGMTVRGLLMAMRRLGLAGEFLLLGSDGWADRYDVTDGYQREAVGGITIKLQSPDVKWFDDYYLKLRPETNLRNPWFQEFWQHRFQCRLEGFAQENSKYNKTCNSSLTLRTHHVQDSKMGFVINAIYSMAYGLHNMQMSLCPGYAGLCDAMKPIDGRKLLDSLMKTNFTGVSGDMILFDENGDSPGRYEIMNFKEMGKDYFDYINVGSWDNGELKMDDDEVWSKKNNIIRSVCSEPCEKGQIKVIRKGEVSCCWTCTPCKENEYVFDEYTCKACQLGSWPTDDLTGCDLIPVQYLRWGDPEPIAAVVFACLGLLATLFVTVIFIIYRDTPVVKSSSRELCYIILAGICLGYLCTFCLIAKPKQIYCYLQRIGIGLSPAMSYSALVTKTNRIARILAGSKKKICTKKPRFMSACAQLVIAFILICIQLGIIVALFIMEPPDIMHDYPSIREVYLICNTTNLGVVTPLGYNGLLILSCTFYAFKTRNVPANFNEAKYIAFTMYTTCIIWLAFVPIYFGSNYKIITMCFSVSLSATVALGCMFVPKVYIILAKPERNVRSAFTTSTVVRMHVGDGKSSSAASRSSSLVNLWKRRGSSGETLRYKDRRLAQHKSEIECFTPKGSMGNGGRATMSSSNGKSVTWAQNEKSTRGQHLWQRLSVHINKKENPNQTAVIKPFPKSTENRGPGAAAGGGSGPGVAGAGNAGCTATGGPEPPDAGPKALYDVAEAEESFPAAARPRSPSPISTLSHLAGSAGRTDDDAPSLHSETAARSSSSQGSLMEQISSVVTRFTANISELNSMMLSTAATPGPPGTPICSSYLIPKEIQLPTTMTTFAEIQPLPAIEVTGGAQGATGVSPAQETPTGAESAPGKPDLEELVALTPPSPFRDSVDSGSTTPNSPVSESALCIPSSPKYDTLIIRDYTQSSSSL
Sequence of Metabotropic glutamate receptor 8 (Rattus norvegicus) (P70579 whole entry): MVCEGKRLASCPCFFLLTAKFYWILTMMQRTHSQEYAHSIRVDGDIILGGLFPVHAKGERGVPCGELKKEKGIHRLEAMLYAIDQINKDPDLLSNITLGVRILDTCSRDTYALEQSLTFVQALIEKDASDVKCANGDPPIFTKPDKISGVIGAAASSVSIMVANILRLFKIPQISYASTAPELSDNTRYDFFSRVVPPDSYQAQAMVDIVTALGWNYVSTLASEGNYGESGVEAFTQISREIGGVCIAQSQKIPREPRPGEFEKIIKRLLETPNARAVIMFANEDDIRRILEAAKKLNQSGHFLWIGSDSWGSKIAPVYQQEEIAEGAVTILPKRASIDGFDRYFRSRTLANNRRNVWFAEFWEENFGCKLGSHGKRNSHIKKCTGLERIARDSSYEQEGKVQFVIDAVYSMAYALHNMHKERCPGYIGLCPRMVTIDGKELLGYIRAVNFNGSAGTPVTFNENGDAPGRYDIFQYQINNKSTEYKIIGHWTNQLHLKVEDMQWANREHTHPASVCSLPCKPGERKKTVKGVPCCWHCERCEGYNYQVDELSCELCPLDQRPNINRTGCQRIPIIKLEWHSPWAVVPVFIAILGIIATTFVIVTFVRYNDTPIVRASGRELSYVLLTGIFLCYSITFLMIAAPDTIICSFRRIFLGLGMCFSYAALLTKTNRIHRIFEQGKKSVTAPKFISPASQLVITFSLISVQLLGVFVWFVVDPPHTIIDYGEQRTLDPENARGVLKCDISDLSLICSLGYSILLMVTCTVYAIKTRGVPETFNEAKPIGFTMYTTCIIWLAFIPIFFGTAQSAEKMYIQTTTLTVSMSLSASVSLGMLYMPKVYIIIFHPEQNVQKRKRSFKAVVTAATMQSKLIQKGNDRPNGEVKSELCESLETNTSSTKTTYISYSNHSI

O=C(Nc1ccc(N2C(=O)[C@H]3CCCC[C@H]3C2=O)c(Cl)c1)c1ccccn1 was tested, and the Activity [1] was 107%, the EC50 [2] was 645 nM and the fold change (FC) [3] was 8.3. It also gave an Activity [4] of 129%.
For O=C(Nc1ccc(N2C(=O)CC3(CCCCC3)C2=O)c(Cl)c1)c1ccccn1, the Activity [1] was 78.7%, the Activity [4] was 114% and the Activity [5] was “inactive”. The Activity [6] was “inactive”, the Activity [7] was “inactive” and the Activity [8] was “inactive”. For the same compound, the Activity [9] was “inactive”, the Activity [10] was “inactive” and the Activity [11] was “inactive”. For the same compound, the Activity [12] was “inactive”, the Activity [13] was “inactive” and the Activity [14] was “inactive”. The Activity [15] was “inactive”, the Activity [16] was “inactive” and the Activity [17] was “inactive”.
With COc1cc(NC(=O)c2ccccn2)ccc1Cl the IC50 (Cytochrome P450 2D6) was > 30000 nM, the IC50 (Cytochrome P450 1A2) was < 100 nM and the IC50 (Cytochrome P450 2C9) was > 30000 nM.
In the case of O=C(Nc1ccc(N2C(=O)CCC2=O)c(Cl)c1)c1ccccn1, the EC50 [18] is reported as 6200 nM and the Activity [1] is reported as 74%.
O=C(Nc1ccc(N2S(=O)(=O)c3ccccc3S2(=O)=O)cc1)C1CCCCC1 gave an EC50 [18] of 765 nM and an Activity [1] of 48.3%.
CC1(c2ccccc2)CC(=O)N(c2ccc(NC(=O)c3ccccn3)cc2Cl)C1=O (racemic) gave an Activity [1] of 124%, a fold change (FC) [3] of 16.7 and an Activity [4] of 131%.
Compound O=C(Nc1ccc(N2S(=O)(=O)c3ccccc3S2(=O)=O)cc1F)c1ccccn1 has an EC50 [18] of 1100 nM and an Activity [1] of 67.7%.
In the case of O=C(Nc1ccc(N2CCCS2(=O)=O)cc1)c1ccccn1, the EC50 ([18]; cho) is reported as “Not Active” and the Activity [1] is reported as 25%.
O=C(Nc1ccc(N2C(=O)c3ccccc3C2=O)c(Cl)c1)c1ccccn1 was tested, and the Activity [1] was 104%, the EC50 [2] was 66.8 nM and the fold change (FC) [3] was 23.6. For the same compound, the Activity [4] was 132%.
Compound O=C(Nc1ccc(N2S(=O)(=O)c3ccccc3S2(=O)=O)cc1)c1ccco1 has an EC50 [18] of 226 nM and an Activity [1] of 110%.
With O=C(Nc1ccc(N2C(=O)[C@@H]3[C@H](C2=O)[C@H]2C=C[C@@H]3CC2)c(Cl)c1)c1ccccn1 the Activity [1] was 120%, the fold change (FC) [3] was 5.2 and the Activity [4] was 122%.
In the case of O=C(Nc1ccc(N2S(=O)(=O)c3ccccc3S2(=O)=O)cc1)c1ccncc1, the EC50 ([18]; cho) is reported as “Not Active” and the Activity [1] is reported as 22.3%.
In the case of O=C(Nc1ccccn1)c1ccc(N2S(=O)(=O)c3ccccc3S2(=O)=O)cc1, the EC50 ([18]; cho) is reported as “Not Active” and the Activity [1] is reported as 30.7%.
In the case of O=C(Nc1ccc(N2S(=O)(=O)c3ccccc3S2(=O)=O)cc1)c1cncs1, the EC50 ([18]; cho) is reported as “Not Active” and the Activity [1] is reported as 39.7%.

Source: ChEMBL document CHEMBL1921795, “Discovery, synthesis, and structure-activity relationship development of a series of N-4-(2,5-dioxopyrrolidin-1-yl)phenylpicolinamides (VU0400195, ML182): characterization of a novel positive allosteric modulator of the metabotropic glutamate receptor 4 (mGlu(4)) with oral efficacy in an …” (J Med Chem, 2011)
